This is a sample that favours compounds with a hit; in the whole collection about 1.8% have one here.
HSV augment: enhancers of HSV replication in host cells, fold increase, host cell viability; HSV replication augmentation in cells; maximum fold increase; hit rate 0.005% among 220,000; AID 1956, 2009; in the data active means maximum fold increase above about 1.5; inconclusive means no clear call, values can overlap the other calls; tested in PC3 cells
TNF death inh: inhibitors of TNF-alpha triggered necroptosis, primary screen, cell-based, Jurkat FADD-/-, single concentration. Jurkat FADD-/- TNF necroptosis rescue, ATP luminescence, 24 h; 0 = TNF only, 100 = no-TNF cells. activation (protection from cell death), % at 10 µM. hit rate 0.068% among 220,000. AID 463075, 2010;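 active means activation, meaning protection from cell death, of at least 50% relative to plate controls; inactive means activation below 50%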;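 further: necroptosis triggered by 40 ng/mL TNF-alpha added together with compound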
Autophagy mod: autophagy modulators in MEF cells, primary screen, imaging, high-content, MEF GFP-LC3; MEF GFP-LC3 puncta imaging; test concentration mostly 10 µM; calls only at 10 µM (by protocol); hit rate 0.98% among 190,000;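 active means percentage of spot-positive cells more than 3 SD above its plate mean, without a fluorescence outlier flag or 80% toxicity; inconclusive means no clear call, values can overlap the other calls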;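 further: spot-positive cell cutoff set from DMSO-treated cells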
Dynein transport: inhibitors of GR-EGFP nuclear translocation, primary screen, dynein cargo transport inhibitor project, imaging, high-content, 3617.4 mouse cells | z-score, hits read low | test concentration mostly 20 µM; stimulated with dexamethasone, 1 µM; hits give low values | hit rate 0.47% among 220,000;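 active means plate z-score of nuclear minus cytoplasmic receptor signal below a set negative limit, without overly bright fluorescence or cell loss, cut at about -3.5 in these data, passing the limit was not always enough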;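 further: z-score of nuclear minus cytoplasmic ring GR-EGFP intensity difference per well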
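Buffer or medium: tetracycline-free induction medium containing charcoal-stripped FBS / Reagent: dexamethasone agonist, 1.0 µM final, for 30 min / Technique: automated 10x imaging of fixed Hoechst-stained cells / Times: induction 48 h, compound 1 h, agonist 30 min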
Furin inhibitor: human furin inhibitors, primary screen, biochemical, fluorescence intensity; P09958; purified furin, fluorogenic substrate cleavage; inhibition, % at 20 µM or 30 µM; hit rate 0.061% among 220,000; AID 463115, 2010; in the data active means inhibition above about 25%
Target sequence (P09958 108-714 limits assumed): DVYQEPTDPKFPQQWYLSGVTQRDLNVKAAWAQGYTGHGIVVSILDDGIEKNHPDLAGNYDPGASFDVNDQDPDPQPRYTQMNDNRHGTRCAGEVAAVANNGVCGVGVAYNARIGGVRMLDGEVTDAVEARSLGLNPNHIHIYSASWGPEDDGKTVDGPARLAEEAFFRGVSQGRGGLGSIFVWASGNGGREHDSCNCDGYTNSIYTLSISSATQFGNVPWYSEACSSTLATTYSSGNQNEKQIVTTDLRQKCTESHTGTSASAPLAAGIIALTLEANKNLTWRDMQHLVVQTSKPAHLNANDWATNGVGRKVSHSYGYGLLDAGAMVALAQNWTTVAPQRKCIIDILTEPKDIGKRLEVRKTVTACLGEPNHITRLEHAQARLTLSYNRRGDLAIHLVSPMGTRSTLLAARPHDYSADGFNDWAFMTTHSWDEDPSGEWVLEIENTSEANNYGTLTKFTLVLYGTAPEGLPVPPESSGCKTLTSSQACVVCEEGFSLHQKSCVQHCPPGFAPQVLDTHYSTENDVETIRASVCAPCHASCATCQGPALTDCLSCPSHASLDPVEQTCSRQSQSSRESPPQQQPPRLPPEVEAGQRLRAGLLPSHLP
L929 necroptosis: inhibitors of zVAD-triggered necroptosis, primary screen, L929 cells; L929 zVAD necroptosis rescue, ATP luminescence, 24 h; with zVAD 60 µM; viability rescue, % at 10 µM; hit rate 0.38% among 220,000;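 active means activation, scaled between plate controls, above about 75%, limit read from the data; inactive means activation under that limit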;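 further: 0% = zVAD with DMSO and 100% = DMSO alone without zVAD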
Dynein inh conf: dynein cargo transport inhibitors, GR-EGFP translocation, confirmation, imaging, high-content imaging, GR-EGFP cells. calls only at 20 µM. 3617.4 GR-EGFP nuclear translocation imaging, dexamethasone-induced. shares compounds with Dynein transport. hit rate 69% among 1,000;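 active means inhibition of receptor movement into the nucleus at or above a set limit in both runs, with normal cell brightness and cell count; inconclusive means limit reached in only one run, brightness and count normal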;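 further: dexamethasone at 1 µM final in well for 30 min; nuclear minus cytoplasmic GR-EGFP mean intensity difference in channel 2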
Active calls of the source: *; i = inactive; ? = inconclusive; . = no result shown; + = active, no number.

SMILES	HSV augment	TNF death inh	Autophagy mod	Dynein transport	Furin inhibitor	L929 necroptosis	Dynein inh conf
CC(C)(C)c1ccc(NNC(=O)C2CCC2)cc1	i	1	.	-0.57	-18	-1	.
COc1ccc(-c2nnc(Sc3nc4ccccc4o3)c3ccccc23)cc1	i	-22	i	-4.2*	-6	0	+
Oc1[nH]c2ccccc2c1C=Nc1ccc2c(c1)OCO2	i	-1	i	-0.17	4	74	.
O=C(Nc1ccccc1)C1=C(O)CC(c2ccco2)CC1=Nc1ccccc1 (stereo not given)	i	0	i	-0.26	-19	0	.
CCOC(=O)C(=O)Nc1ccc(F)cc1	i	0	i	-0.97	-26	0	.
Cc1ccc(NC(=O)Nc2ccc(F)cc2)cc1Cl	i	5	i	1.7	-5	62	.
O=C(Nc1ccccc1)C1=C(O)CC(c2ccoc2)CC1=Nc1ccccc1 (stereo not given)	i	-1	i	-4.2*	-13	0	i
Cc1ccccc1NC(=O)C(Cl)=C(Cl)Cl	i	-6	i	-3.8*	-4	0	+
O=C1N/C(=C/c2ccc(N3CCOCC3)o2)C(=O)N1c1cccc(Cl)c1	i	-2	i	-4.1	-8	0	i
C=C1C(=O)C=C2CN(C(=O)c3ccccc3)[C@@](Cc3ccc(F)cc3)(C(=O)OC)[C@@H]12	i	-21	i	-5*	-19	49	+
COc1ccc(-c2cc(C(F)(F)F)nc(N)n2)cc1	i	-3	i	-0.67	-23	3	.
Cc1cccnc1CCNC(=O)CC1C(=O)NCCN1CC1CCCCC1 (stereo not given)	i	0	i	0.027	-7	1	.
O=C(c1coc(=O)c(Br)c1)N1CCC(C(O)(c2ccccc2)c2ccccc2)CC1	i	-10	.	-4.5*	-34	0	+
COc1ccccc1C1Nc2cccc3cccc(c23)N1	i	-5	i	-4.7*	-4	1	i
CS(=O)c1nc(-c2ccc(Br)cc2)cc(-c2ccccc2)c1C#N (stereo not given)	i	-22	i	-4.1*	-14	20	+
O=C1C=CC2C(c3ccc4c(c3)OCO4)CC1N2Cc1ccccc1 (stereo not given)	i	-7	i	-3.8*	-22	-1	+
O=C(Oc1ccccc1C(=O)Nc1ccccc1)c1ccc(Br)c([N+](=O)[O-])c1	i	-1	i	-3.9*	-4	0	i
CSC1=NCCN1C(=O)C12CC3CC(CC(C3)C1)C2	i	-16	i	-0.021	-13	-2	.
CC1=CC(C)(C)Nc2ccc(OC(=O)c3cccnc3)cc21	i	-16	i	-3.6*	-28	12	i
O=C(OCn1ncc(Br)c(Br)c1=O)c1c(F)cccc1F	i	-27	+	-4.8*	-19	45	+
CCn1c(Cl)c(C=O)s/c1=N\S(=O)(=O)c1ccccc1	i	-31	.	-7*	9	12	+
CCOC(=O)c1c(NC(=O)c2cc(C)on2)c2cc([N+](=O)[O-])ccc2n1C	i	-1	.	1.9	-11	1	.
CC(C)N1CSC(=S)N(Cc2ccccc2)C1	i	-9	i	-1	-36	-1	.
CC(=O)Nc1cccc(NC(=O)CSc2nnnn2-c2ccc3c(c2)OCO3)c1	i	-1	.	-0.32	-23	0	.
O=C(CCN1CCCCC1)NNC(=O)C12CC3CC(CC(C3)C1)C2	i	0	i	0.96	-25	1	.
SMILES	HSV augment	TNF death inh	Autophagy mod	Dynein transport	Furin inhibitor	L929 necroptosis	Dynein inh conf
Cn1cnc([N+](=O)[O-])c1S(=O)(=O)c1ccc(Cl)cc1	i	-26	i	-4.2*	-20	.	+
O=C(/C=C/c1ccc(N2CCCCC2)c([N+](=O)[O-])c1)c1ccc(O)cc1	i	-8	i	-3.7*	-4	-1	+
CCOc1ccccc1N1C(=O)CC(Sc2n[nH]c(-c3ccccc3)n2)C1=O (stereo not given)	i	-3	i	-4.1*	-25	-2	+
COc1cc(OC)nc(-n2ncc(Br)c(Br)c2=O)n1	i	-12	i	-3.5*	-11	51	+
CCOc1ccc(OCCn2nnc3ccccc3c2=O)cc1	i	1	i	-0.52	-7	0	.
O=C1CSC(=S)N1c1cccnc1	i	-2	i	-0.82	-14	1	.
O=C(CCl)Nc1cccc(Oc2ccccc2)c1	i	-15	i	-4.3*	-23	3	+
CCOc1c(Br)cc(C(N)=O)cc1OCc1ccccc1	i	-2	i	-0.77	-16	0	.
Cc1ccc(N2CCN(CC(O)COc3cccc(C)c3)CC2)cc1 (stereo not given)	i	5	.	-0.12	-26	-1	.
CCOC(=O)C(=Cc1c[nH]c2ccc(S(=O)(=O)N(C)C)cc12)C(=O)OCC	i	-2	.	-4.7*	-8	2	+
CCOC(=O)C1C(=O)C=C(/C=C/c2ccc(N(C)C)cc2)CC1c1ccccc1 (stereo not given)	?	-1	+	-9.9	-20	-2	i
O=C(/C=C/c1cccc([N+](=O)[O-])c1)NC(=S)Nc1ccccc1C(=O)O	i	-4	i	-3.5*	-13	-1	+
CCOc1ccc(/C=C2/SC(=O)NC2=S)cc1	i	-2	i	-0.26	-15	18	.
CCOc1ccc(-n2c(C)cc(C(=O)CCl)c2C)cc1	i	-12	+	-4.8*	-17	-1	+
O=c1cc(N=Nc2ccc(Cl)cc2)[nH]c(=O)[nH]1	i	-29	.	-4.5*	-19	5	+
Cc1ccc2nc(Cl)c3cc(C(=O)N(CCN(C)C)Cc4ccco4)sc3c2c1	i	4	i	-3.5*	-15	46	i
CCC(CO)n1c(=S)[nH]c2cc(OC)c(OC)cc2c1=O (stereo not given)	i	1	i	-0.22	-19	1	.
Cc1ncc(CCl)c2c1OC(C)(C)OC2	i	-6	i	-4.4*	-19	0	i
CN(C)S(=O)(=O)Oc1cc(Cl)ccc1C(=O)Nc1ccc(F)cc1F	i	-1	i	0.51	-15	1	.
O=C(Nc1ccccc1)c1sc(N2CCOCC2)nc1-c1ccccc1	.	0	i	0.88	-17	0	.
